The results in this text go back to ChEMBL document CHEMBL4610072, “Polyacetylenes from Oplopanax horridus and Panax ginseng: Relationship between Structure and PPARγ Activation” (J Nat Prod, 2020).

Assay type in all cases: cell-based
Data set [1] has as its system HEK293. As to the kind of experiment: Cytotoxicity against HEK293 cells assessed as cell viability at 10 uM after 24 hrs by resazurin conversion assay. The conditions noted are these: human, hek293, 24 h. The gist of the method: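 HEK293 cells seeded 5 × 10^5 per well, grown overnight, then exposed to 10 μM compound in stripped DMEM for 24 h; vehicle 0.4% DMSO. Wells PBS-washed, then 10 μg/mL resazurin in PBS added for 4 h; conversion read by fluorescence (excitation 535 nm). Viability relative to vehicle; at least three experiments, four technical replicates each.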
(In general: Resazurin is reduced to fluorescent resorufin, in cell work by metabolically active cells.)

The nature of data set [2]: (§1) Cytotoxicity against HEK293 cells assessed as cell viability at 3 uM after 18 hrs by luciferase assay relative to control. Conditions: human, HEK293 cells; read-out: Activity. The gist of the method: (§2)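 HEK293 cells calcium-phosphate co-transfected with PPARγ expression plasmid, PPRE-luciferase reporter and pEGFP-N1; 6 h later reseeded at 4 × 10^5/well in DMEM with 5% charcoal-stripped serum and given 3 μM compound for 18 h; vehicle 0.1% DMSO. After lysis, EGFP fluorescence relative to vehicle gave viability; n = 3–4, four technical replicates.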

In data set [3] the test system is HEK293. Described as §1. The conditions noted are these: human, hek293, 18 h, 3 µM. The gist of the method: as §2
The target of data set [4] is T1, Peroxisome proliferator-activated receptor gamma (Homo sapiens) (UniProt P37231).
T1 sequence (whole entry): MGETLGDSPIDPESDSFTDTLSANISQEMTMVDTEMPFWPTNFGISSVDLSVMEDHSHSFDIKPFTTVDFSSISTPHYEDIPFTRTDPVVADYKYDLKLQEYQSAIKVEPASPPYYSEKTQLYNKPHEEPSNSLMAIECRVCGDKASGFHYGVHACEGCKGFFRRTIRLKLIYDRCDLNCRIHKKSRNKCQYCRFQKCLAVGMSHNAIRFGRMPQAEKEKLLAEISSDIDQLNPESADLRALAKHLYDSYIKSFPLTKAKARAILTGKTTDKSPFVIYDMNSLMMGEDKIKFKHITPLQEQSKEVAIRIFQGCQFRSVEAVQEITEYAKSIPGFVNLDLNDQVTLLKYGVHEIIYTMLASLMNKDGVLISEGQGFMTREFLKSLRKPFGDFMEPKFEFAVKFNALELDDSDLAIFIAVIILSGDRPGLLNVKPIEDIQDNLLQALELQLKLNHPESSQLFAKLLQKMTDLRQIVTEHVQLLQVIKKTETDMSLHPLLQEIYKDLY
As to the kind of experiment: Activation of human PPARgamma expressed in HEK293 cells assessed as maximum fold activation at 0.1 to 30 uM incubated for 18 hrs by luciferase reporter assay relative to control. On the technique in general: In a reporter assay the amount or activity of a reporter protein is the signal.

Structures are written as SMILES. Some results are limits rather than exact numbers.

In the case of `C=C[C@@H](O)C#CC#C/C=C/[C@@H](O)CCCCCCC`, in the data set on HEK293 [1], the Activity entry is listed as “Non-Toxic”. `C=C[C@H](O)C#CC#C[C@@H](O)/C=C\CCCCCCCCOC(C)=O`: the Activity result in the data set with HEK293 [1] is “Non-Toxic”. The same measure, in the same setting: the entry for `CCCCCCC[C@H](O)/C=C/C#CC#C[C@H](O)CC` is “Non-Toxic”. With `C=C[C@@H](O)C#CC#CC/C=C\CCCCCCCCO`, the Activity result in the data set on HEK293 [1] was “Non-Toxic”. In addition, the viability at 18 h, 3 µM in data set [2] is over 70%. Taken in the same sequence, the figures for `C=C[C@@H](O)C#CC#CC/C=C\CCCCCCCCOC(C)=O` were “Non-Toxic” and over 70%.

Regarding `CCCCCCC(O)/C=C\[C@H](O)C#CC#C[C@@H](O)CC` (some centres undefined), in the data set on HEK293 [1], the Activity entry is recorded as “Non-Toxic”. Still for that read-out and setting: the entry for `C=C[C@H](O)C#CC#C[C@@H](O)/C=C\C(O)CCCCCC` (some centres undefined) is “Non-Toxic”. For the compound `C=C[C@H](O)C#CC#C[C@@H](O)/C=C\CCCCCCC`, the Activity entry with HEK293 [1] is listed as “Non-Toxic”; with HEK293 [3] it was “Toxic”. In the case of `C=C[C@@H](O)C#CC#C/C=C/[C@@H](O)CCCCCCCCO`, the Activity result with HEK293 [1] is on record as “Non-Toxic”. Same read-out and setting: next, `CC(=O)OCCCCCCCC/C=C\[C@H](O)C#CC#C[C@@H](O)CCO`: “Non-Toxic”. On the same count and under the same terms, the entry for `CCCCCCC[C@@H]1O[C@@H]1CC#CC#CC(=O)CC` is “Non-Toxic”. On the same count and under the same terms, the entry for `CC[C@@H](O)C#CC#C/C=C/[C@@H](O)CCCCCCCCO` is “Non-Toxic”.

Turning to `C=C[C@@H](O)C#CC#C/C=C/[C@@H](O)CCCCCCCCOC(C)=O`, the Activity entry with HEK293 [1] is on record as “Non-Toxic”. Same read-out and setting: the entry for `C=C[C@H](O)C#CC#C[C@@H](O)/C=C\CCCCCCCCO` is “Non-Toxic”; for `CC[C@H](O)C#CC#C[C@@H](O)/C=C\CCCCCCCCOC(C)=O` [OPLOPANDIOL ACETATE] it is “Non-Toxic”. `C=C[C@@H](O)C#CC#CC/C=C\CCCCCCC`: the Activity result in the data set on HEK293 [1] is reported as “Non-Toxic”. Further, the viability at 18 h, 3 µM in data set [2] was over 70%. With `C=CCCCCC[C@@H]1O[C@@H]1CC#CC#CC(=O)CC`, the Activity result in the data set on HEK293 [1] is “Non-Toxic”. Turning to `C=C[C@@H](O)C#CC#CCC1OC1CCCCCCC` (some centres undefined), the Activity result in the data set with HEK293 [1] is recorded as “Non-Toxic”. Besides, in data set [2], the viability at 18 h, 3 µM is over 70%. Turning to `CC[C@@H](O)C#CC#C/C=C/[C@@H](O)CCCCCCCCOC(C)=O`, in the data set on HEK293 [1], the Activity result is “Non-Toxic”.

On to `CCCCCCC/C=C\[C@H](O)C#CC#C[C@@H](O)CC` [OPLOPANDIOL], for which the Activity result in the data set with HEK293 [1] was “Non-Toxic”. `OCCCCCCCC/C=C\[C@H](O)C#CC#C[C@@H](O)CCO`: the Activity result with HEK293 [1] is reported as “Non-Toxic”. As for `CC[C@H](O)C#CC#C[C@@H](O)/C=C\CCCCCCCCO`, the Activity entry in the data set with HEK293 [1] is given as “Non-Toxic”. Regarding `CCCCCCC/C=C\[C@H](O)C#CC#C[C@@H](O)CCO`, the Activity result in the data set with HEK293 [1] is “Non-Toxic”. Consider `C=C[C@@H](O)C#CC#C[C@@H](O)/C=C\CCCCCCC` [FALCARINDIOL], for which, in data set [4], the Emax turned out to be 3.26.
